According to ChEMBL document CHEMBL2146443, “Cytotoxicity and DNA binding property of phenanthrene imidazole with polyglycol side chains” (Bioorg Med Chem Lett, 2012):
The source made the active and inactive calls. The rule behind the calls is not given here.

Columns and labels:
[1] = system: KB; experiment: Antiproliferative activity against human KB cells by MTT assay; type: functional, cell-based
[2] = system: HL-60; experiment: Antiproliferative activity against human HL60 cells by MTT assay; type: functional, cell-based
[3] = Solubility in phosphate buffer at pH 7.5; type: physicochemical
[4] = system: BGC-823; experiment: Antiproliferative activity against human BGC823 cells by MTT assay; type: functional, cell-based
[5] = system: Bel-7402; experiment: Antiproliferative activity against human Bel7402 cells by MTT assay; type: functional, cell-based
[6] = system: Nucleic Acid; experiment: Binding affinity to calf thymus DNA at 4 x 10^-5 M at pH 7.5 by fluorescence spectrophotometry; type: nucleic-acid assay; conditions: Bos taurus
In short: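 Emission quenching: compound at 4.0 × 10^-5 M, excitation 320 nm, 5.0 nm slits, titrated with Ct-DNA 0–400 μM in 1 mM phosphate buffer pH 7.5, 20 mM NaCl, 5% DMSO, 25 °C. F/F0 plotted against DNA concentration; Stern-Volmer constants derived.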

[7] = system: Nucleic Acid; experiment: Binding affinity to calf thymus DNA at 2 x 10^-5 M at pH 7.5 by circular dichroism; type: nucleic-acid assay; conditions: Bos taurus
In short: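 Circular dichroism of Ct-DNA (6.0 × 10^-5 M) alone and with compound (2.0 × 10^-5 M), in 10 mM phosphate buffer pH 7.5 with 20 mM NaCl and 5% DMSO, 25 °C.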

[8] = system: Nucleic Acid; experiment: Binding affinity to calf thymus DNA at 4 x 10^-5 M at pH 7.5 by UV-Vis spectrophotometry; type: nucleic-acid assay; conditions: Bos taurus
In short: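 UV–vis titration: compound at 4.0 × 10^-5 M with Ct-DNA added (0–400 μM) in 1 mM phosphate buffer pH 7.5, 20 mM NaCl, 5% DMSO (v/v), 25 °C. Absorbance read over 300–400 nm to avoid DNA interference; binding constants fitted at maximum absorption band.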

[9] = system: Nucleic Acid; experiment: Binding affinity to calf thymus DNA assessed as change in melting temperature at 5 x 10^-6 M at pH 7.5 relative to control; type: nucleic-acid assay; conditions: Bos taurus

| IC50 [1] [µM] | IC50 [2] [µM] | solubility [3] | IC50 [4] [µM] | IC50 [5] [µM] | Activity [6] | Activity [7] | K [8] [×10⁶ /M] | ΔTm [9] [°C] | Compound |
| --- | --- | --- | --- | --- | --- | --- | --- | --- | --- |
| 11 | 12.1 | – | 9.35 | 10.7 | Active | Active | 1.51 | 4.2 | Cn1c(-c2ccc(OCCOCCO)cc2)[n+](C)c2c3ccccc3c3ccccc3c21 |
| 14.5 | 24.8 | – | 10.7 | 14.1 | Active | Active | 1.68 | 4.8 | Cn1c(-c2ccc(OCCO)cc2)[n+](C)c2c3ccccc3c3ccccc3c21 |
| 44.6 | 11.9 | Insoluble | 24.2 | 27.9 | – | – | – | – | OCCOCCOCCOc1ccc(-c2nc3c4ccccc4c4ccccc4c3[nH]2)cc1 |

Further lines, the compound ahead of its results:

| Compound | IC50 [1] [µM] | IC50 [2] [µM] | solubility [3] | IC50 [4] [µM] | IC50 [5] [µM] | Activity [6] | Activity [7] | K [8] [×10⁶ /M] | ΔTm [9] [°C] |
| --- | --- | --- | --- | --- | --- | --- | --- | --- | --- |
| OCCOCCOc1ccc(-c2nc3c4ccccc4c4ccccc4c3[nH]2)cc1 | 30.7 | 8.14 | Insoluble | 22.5 | 18.1 | – | – | – | – |
| OCCOc1ccc(-c2nc3c4ccccc4c4ccccc4c3[nH]2)cc1 | 7.03 | 11.3 | Insoluble | 6.36 | 4.65 | – | – | – | – |
| Cn1c(-c2ccc(OCCOCCOCCO)cc2)[n+](C)c2c3ccccc3c3ccccc3c21 | 9.12 | 15.6 | – | 7.01 | 10.6 | Active | Active | 0.709 | 4 |
